The record followed here is ChEMBL document CHEMBL1126602, “L-beta-(2S,4S)- and L-alpha-(2S,4R)-dioxolanyl nucleosides as potential anti-HIV agents: asymmetric synthesis and structure-activity relationships” (J Med Chem, 1993).

One experiment concerns CCRF-CEM. Briefly: Effective concentration for inhibition of virus production in human CEM cells.
Conditions: not given
Type of experiment: functional, cell-based.
For `Nc1ccn([C@H]2CO[C@@H](CO)O2)c(=O)n1`, the EC50 (as a rule, the concentration that produces a half-maximal response) came out at 0.009 µM.

The next experiment has as its system CCRF-CEM. Briefly: Cytotoxicity against uninfected PHA-stimulated CEM cells. Type of experiment: cell-based. Conditions: Homo sapiens. The method, boiled down:
(§1)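 Uninfected cells were cultured with or without drug: PHA-stimulated human PBM cells for 6 days, Vero cells for 3 days, CEM cells for 6 days. Cells were then counted with trypan blue. Compounds came from 40 mM DMSO stocks diluted in medium (final DMSO below 0.25%). IC50 was derived from a median effect plot.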
For `Nc1ccn([C@H]2CO[C@@H](CO)O2)c(=O)n1`, the IC50 (in general, the concentration that inhibits the measured activity by half) turned out to be 12.8 µM.

The next experiment relates to Human immunodeficiency virus 1. In words: Effective concentration against HIV-1 strain LAV in human peripheral blood mononuclear (PBM) cells. Format: functional, organism-based.
Conditions: not given
The method, boiled down: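 Mitogen-stimulated human PBM cells infected with HIV-1 LAV at MOI 0.1 (set by limiting dilution in PBM cells). Compounds were added about 45 min after infection, diluted in medium from 40 mM DMSO stocks (final DMSO below 0.25%). Read-out was supernatant reverse transcriptase (RT) level. EC50 was taken from a median effect plot of dose-effect data.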
`Nc1nc(N)c2ncn([C@@H]3CO[C@H](CO)O3)c2n1` had an EC50 of 0.014 µM.
For the compound `Nc1ccn([C@H]2CO[C@H](CO)O2)c(=O)n1`, it took 1.3 µM to reach a half-maximal effect (EC50).
The same measure, in the same setting: in the case of `Nc1ccn([C@H]2CO[C@@H](CO)O2)c(=O)n1` it was 0.016 µM.
The compound `Nc1nc(O)c2ncn([C@H]3CO[C@H](CO)O3)c2n1` had an EC50 of 102 µM.
Still for that read-out and setting: the same measure for `Nc1nc(Cl)nc2c1ncn2[C@H]1CO[C@H](CO)O1`: 1.27 µM; for `Nc1nc(O)c2ncn([C@@H]3CO[C@H](CO)O3)c2n1`: 17.5 µM; for `Nc1ccn([C@@H]2CO[C@H](CO)O2)c(=O)n1` [TROXACITABINE]: 0.002 µM.
Same read-out and setting: the same measure for `Nc1nc(N)c2ncn([C@H]3CO[C@H](CO)O3)c2n1`: 42.1 µM.
Still for that read-out and setting: in the case of `Nc1nc(Cl)nc2c1ncn2[C@@H]1CO[C@H](CO)O1` it was 34.7 µM.

Test system in another experiment: not listed separately
Briefly: Cytotoxicity against uninfected PHA-stimulated peripheral blood mononuclear (PBM) cells. Type of experiment: cell-based. Conditions: Homo sapiens. A digest of the protocol: as §1
`Cc1cn([C@H]2C[C@H](N=[N+]=[N-])[C@@H](CO)O2)c(=O)[nH]c1=O` [ZIDOVUDINE] returned an IC50 above 100 µM.
The compound `Nc1ccn([C@H]2CO[C@H](CO)O2)c(=O)n1` returned an IC50 above 10 µM.
Still for that read-out and setting: in the case of `Nc1ccn([C@H]2CO[C@@H](CO)O2)c(=O)n1` it was 62 µM; in that of `Nc1nc(O)c2ncn([C@H]3CO[C@H](CO)O3)c2n1`, above 100 µM.
Still for that read-out and setting: the same measure for `Nc1nc(O)c2ncn([C@@H]3CO[C@H](CO)O3)c2n1`: above 100 µM.
As for `Nc1ccn([C@@H]2CO[C@H](CO)O2)c(=O)n1` [TROXACITABINE], the IC50 was above 10 µM.

The next experiment concerns Vero. In words: Cytotoxic effect against vero cells. Format: cell-based. Conditions: Chlorocebus sabaeus. The method, boiled down:
as §1
`Nc1ccn([C@H]2CO[C@H](CO)O2)c(=O)n1` showed an IC50 of 16.8 µM.
In turn, `Nc1nc(O)c2ncn([C@H]3CO[C@H](CO)O3)c2n1` displayed an IC50 above 100 µM.
The same measure, in the same setting: the same measure for `Nc1nc(O)c2ncn([C@@H]3CO[C@H](CO)O3)c2n1`: above 100 µM; for `Nc1ccn([C@@H]2CO[C@H](CO)O2)c(=O)n1` [TROXACITABINE]: 0.1 µM.
